Screening results deposited in PubChem by several laboratories.
This is a sample that favours compounds with a hit; in the whole collection about 3.8% have one here.
Yeast life ext: extends the lifespan of yeast. S. cerevisiae growth with nicotinamide, OD615; deaD strain in restrictive glucose medium. inhibition of the nicotinamide effect, % at 10 µM. 130,000 tested, 0.68% active. AID 775;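 active = inhibition above a set limit, placed 3 SD over the median of all compounds, cut at about 26% in these data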
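Assay system: engineered S. cerevisiae DeaD replicative-lifespan strain, galactose-grown log-phase cells; medium: restrictive CSMM-D dextrose medium; also added: nicotinamide, 1.5 mM, co-present with compound; schedule: 48 h compound exposure at 30 °C, humidified; detection: absorbance at 615 nm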
RAM inhibit: yeast RAM network inhibition; S. cerevisiae dse1pr::URA3 reporter, 5-FOA growth OD615, 2 d; analog-sensitive cbk1-as2 kinase mutant strain; 190,000 tested, 1.8% active; inhibition, % at 50 µM; AID 868;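 active = inhibition above a set limit, 3 SD over mean compound inhibition, cut at about 8.4% in these data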;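 also: inhibition rescues growth on 5-FOA so higher OD means more RAM inhibition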
Yeast growth inh: reduces growth of yeast BB579 in restrictive medium; S. cerevisiae BB579 growth, OD615, 48 h; inhibition, % at 10 µM; 140,000 tested, 0.51% active; AID 804;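 active = inhibition above a set limit, 3 SD over the mean compound inhibition, cut at about 44% in these data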
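Detection: OD615 turbidity measurement; Material: Saccharomyces cerevisiae DeaD strain BB579, replicative lifespan model yeast; Timing: 48 h exposure, 30 °C; Doses: single 10 µM dose; Medium: CSMM-D restrictive synthetic medium containing dextrose (glucose); Controls: amphotericin B at 10 µg/mL as positive control.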
Measles CPE: protection of cells from measles virus; 140,000 tested, 1.5% active; AID 841; Measles virus-infected cells, CPE protection, absorbance; protection (pct of control), % at 4 µM; in the data active = protection mostly above about 24%, no sharp cut-off; inactive = mostly below about 26%
Of the large screens only hits and unclear results are named; the others gave an inactive call.

O=C(CSc1nnc(SCc2ccccc2)s1)NNC(=S)Nc1ccccc1	RAM inhibit 10
CNc1ccccc(-c2ccc3ccccc3n2)c1=O	Yeast life ext 32
COc1ccc(C2(C(=O)NCc3ccco3)CCCC2)cc1OC	Measles CPE 53
CCc1cccc(CC)c1NC(=O)COC(=O)c1cccc(-c2ccc(OC(C)=O)cc2)c1	none
COC(=O)Cc1cc(=O)n(-c2nc3ccccc3[nH]2)[nH]1	Yeast growth inh 72
O=C(NCC1CCCO1)c1ccc(COc2ccccc2Br)cc1 (stereo not drawn)	none
O=C(O)c1cc2c(s1)-c1ccccc1OC2	none
CSCCC(NC(=O)OC(C)(C)C)C(=O)Oc1ccc2c(=O)c(-c3ccc4c(c3)OCCO4)coc2c1 (stereo not drawn)	RAM inhibit 8.7
O=C(CCC(=O)N(CC(=O)NC1CCCC1)C1CCCC1)Nc1ccccn1	none
CCOC(=O)c1ccccc1NC(=O)c1cc(S(=O)(=O)N2CCOCC2)ccc1F	none
Cc1cc(NS(=O)(=O)c2ccc(NC(=S)NC(=O)c3cccnc3)cc2)no1	RAM inhibit 9.3 (no result: Yeast life ext, Yeast growth inh, Measles CPE)
Cc1ccccc1CNC(=O)c1ccccc1N	none
CCOC(=O)C1=C(COC(=O)C2(C)CC2(Cl)Cl)NC(=O)NC1c1ccccc1 (stereo not drawn)	none (no result: Yeast life ext, Yeast growth inh, Measles CPE)
O=C(c1ccccc1)N1CN2CN(C(=O)c3ccccc3)CC([N+](=O)[O-])(C2)C1	none
O=C(Cc1ccccc1)NNC(=S)Nc1ccccc1	none (no result: Yeast life ext, Yeast growth inh, Measles CPE)
CN1CCN(c2ccc(Cl)cc2NC(=O)c2ccc(S(=O)(=O)N(C)C)cc2)CC1	none
C=CCn1c(C)cc(C(=O)COc2nncc3ccccc23)c1C	Measles CPE 46
O=C(Nc1cccc(F)c1)c1ccc(-c2ccccc2Cl)o1	RAM inhibit 10
CSC(=NC#N)N1CCN(c2ccc([N+](=O)[O-])cc2)CC1	none (no result: Yeast life ext, Yeast growth inh, Measles CPE)
C=CCOC(=O)C(C#N)c1nc2ccccc2nc1N1CCN(c2ccccc2OC)CC1 (stereo not drawn)	none
C=CCNC(=S)NNC(=O)c1ccc(=O)n(Cc2ccccc2)c1	none (no result: Yeast life ext, Yeast growth inh, Measles CPE)
Fc1ccc(-c2nc3c(-c4ccccc4)cnn3cc2CCN2CCOCC2)cc1	none (no result: Yeast life ext, Yeast growth inh, Measles CPE)
COC(=O)NCC12CC3CC(C1)CC(CNC(=O)OC)(C3)C2	Yeast life ext 37
Cc1cccc(Cn2c(CN3CCN(Cc4ccccc4)CC3)nc3c2c(=O)[nH]c(=O)n3C)c1	none
O=C(OCc1cccc2ccccc12)C1CC(=O)N(c2ccccc2)C1 (stereo not drawn)	RAM inhibit 11.0
COc1cc2c(cc1NC(=S)NC(=O)/C=C/c1ccc(OC)c(OC)c1)oc1ccccc12	Measles CPE 53
COC(=O)c1ccc(N2C(=O)CC(N(C)CCc3ccc(OC)c(OC)c3)C2=O)cc1 (stereo not drawn)	Measles CPE 138
O=C(NC(=S)Nc1ccccc1)c1ccc(-c2ccccc2)cc1	RAM inhibit 9.4
CC1(C)Nc2ccc(O)cc2-c2c1ssc2=S	none
Cc1ccc(Cn2nnc3c(=O)[nH]c(C4CCCN(S(=O)(=O)c5ccccc5)C4)nc32)cc1 (stereo not drawn)	Measles CPE 46
CC(=O)NCCn1c(SCc2cc(F)ccc2F)nc2ccccc2c1=O	Measles CPE 41
CCCCC(=O)NC1(C(F)(F)F)NC(=O)N(Cc2ccccc2)C1=O (stereo not drawn)	none (no result: Yeast life ext, Yeast growth inh, Measles CPE)
CCc1nc(-c2ccc(-c3ccc(OC)cc3)nc2OC)no1	none
CC(Sc1nnc2ccccn12)C(N)=O (stereo not drawn)	none (no result: Yeast life ext, Yeast growth inh, Measles CPE)
Cc1ccc(OCC(=O)NN=C2c3ccccc3-c3ccccc32)cc1	none
CCOC(=O)CC(NS(=O)(=O)Cc1ccccc1)c1ccc(C)cc1 (stereo not drawn)	none
CCOc1ccc2c(c1)-c1c(ssc1=S)C(C)(C)N2C	Yeast life ext 39, RAM inhibit 8.8
COc1ccc(S(=O)(=O)Cc2ccc(C(=O)NCc3cccnc3)o2)cc1	none
Cc1cc(CNC(=O)CC2C(=O)NCCN2CC(C)(C)C)nn1C (stereo not drawn)	none (no result: Yeast life ext, Yeast growth inh, Measles CPE)
O=C(CNC(=O)c1ccccc1F)OC(C(=O)Nc1cc(C(F)(F)F)ccc1Cl)c1ccccc1 (stereo not drawn)	none
C=CCOC(=O)C1=C(C)Nc2nnnn2C1c1cccs1 (stereo not drawn)	none
C=CCN(CC=C)c1nc2ccccc2nc1C(C#N)C(=O)OC(C)C (stereo not drawn)	Yeast life ext 36
COc1cccc(CNC23CC4CC(CC(C4)C2)C3)c1OCc1ccccc1	none (no result: Yeast life ext, Yeast growth inh, Measles CPE)
CCc1cccc(C)c1NC(=S)NCc1ccc2[nH]c(C)cc2c1	Yeast growth inh 54
Cc1cc(C)c2cc(CN(Cc3ccco3)C(=S)NCC3CCCO3)c(=O)[nH]c2c1 (stereo not drawn)	none (no result: Yeast life ext, Yeast growth inh, Measles CPE)
COc1ccc(C(C#N)N2N=C(c3ccccc3)CC2c2ccccc2)cc1OC (stereo not drawn)	none
CC(=O)Nc1ccc(Oc2cc(NC(C)=O)cc([N+](=O)[O-])c2)cc1	none (no result: Yeast life ext, Yeast growth inh, Measles CPE)
CC(C)NC(=O)C1CCCN(S(=O)(=O)c2cccs2)C1 (stereo not drawn)	none
COc1ccccc1OCCCCN1CCN(c2ccccc2OC)CC1	none
COc1ccc(S(=O)(=O)N[C@@H](C)C(=O)OCC(=O)Nc2cc3oc4ccccc4c3cc2OC)cc1	RAM inhibit 9.6
Cc1ccc([N+](=O)[O-])cc1S(=O)(=O)Nc1ccc(N2CCOCC2)cc1	none (no result: Yeast life ext, Yeast growth inh, Measles CPE)
O=C(CCCC(=O)N(CC(=O)NC1CCCC1)C1CCCC1)Nc1ccccn1	Measles CPE 70
CC(C(=O)Nc1cc([N+](=O)[O-])ccc1Cl)N1CCN(c2ccc(O)cc2)CC1 (stereo not drawn)	none
COc1ccc(OC)c(C(=O)CSc2nnc(-c3ccc(OC)c(OC)c3)o2)c1	RAM inhibit 10
O=C1N=c2ccccc2=C1c1c(O)n(-c2cccc(F)c2)[nH]c1=O	Yeast life ext 33
CCOC(=O)CSc1nc2ccccc2c(=O)n1CC	none
COC(=O)c1cc(NC(=O)CN(c2cccc(OC)c2)S(=O)(=O)c2ccccc2)ccc1Cl	RAM inhibit 8.9
O=C(O)c1cc2c(s1)-c1ccccc1CC2	Yeast growth inh 45
N#Cc1ccc(C(=O)NCC(c2ccco2)N2CCCC2)cc1 (stereo not drawn)	none
O=c1nc(/C=C/c2cc([N+](=O)[O-])ccc2Cl)cc(C(F)(F)F)[nH]1	Measles CPE 55
O=C(CCNC(=O)c1ccccc1Cl)Nc1cc(C(F)(F)F)ccc1Cl	none
O=C(O)c1ccc(S(=O)(=O)Nc2ccc(O)c(Sc3nc4ccccc4s3)c2)cc1	RAM inhibit 9.8 (no result: Yeast life ext, Yeast growth inh, Measles CPE)
CN(CCOc1ccc(-c2ccn(S(=O)(=O)c3cccc4ccccc34)n2)cc1)c1ccccn1	Measles CPE 44
O=c1c2ccccc2nnn1CSc1nnc2sc3ccccc3n12	Measles CPE 41.4
O=C(CSc1nnc(-c2ccccn2)o1)Nc1ccccc1	none (no result: Yeast life ext, Yeast growth inh, Measles CPE)
CC1=NN(c2ccccc2)C(=O)C1C(=O)c1ccc(Cl)cc1 (stereo not drawn)	none
Cc1nc2ncnn2c(N2CCN(C(c3ccccc3)c3ccccc3)CC2)c1C	Measles CPE 53
C=CCn1c(C)cc(C(=O)COC(=O)CNC(=O)c2ccccc2)c1C	Measles CPE 26
CC(C)(C)NC(=O)c1cccc(NC(=O)CSc2ccc(Cl)cc2)c1	none
Clc1ccc(CSc2cc3c(nn2)-c2ccccc2CC3)cc1Cl	RAM inhibit 10
COc1ccc(N2C(=O)CC(N(C)CCc3ccc(OC)c(OC)c3)C2=O)cc1 (stereo not drawn)	none (no result: Yeast life ext, Yeast growth inh, Measles CPE)
COc1ccc(NC(=O)CSc2nnc(-c3ccccc3)n2Cc2ccco2)c(OC)c1	none
CCC(=O)Nc1cccc(C(=O)c2ccc(C)c(C)c2)c1	none (no result: Yeast life ext, Yeast growth inh, Measles CPE)
O=C(Cn1cc([N+](=O)[O-])cn1)NCc1cc2ccccc2[nH]1	none
O=C(Cn1cnc2c(nnn2Cc2ccc(Cl)cc2)c1=O)NCC1CCCO1 (stereo not drawn)	Measles CPE 48
